Experimental data as given in ChEMBL document CHEMBL1154810, “Synthesis, characterization and biocidal activity of new organotin complexes of 2-(3-oxocyclohex-1-enyl)benzoic acid” (Eur J Med Chem, 2010).
≈ marks a conversion by molar mass, not a printed value.

Test system: Candida albicans
Assay: Antimicrobial activity against Candida albicans ATCC 18804 after 48 hrs
Format: functional
Details: ATCC 18804, 48 h
Procedure, shortened: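 Broth microdilution MIC per NCCLS M27-A in RPMI 1640. Yeasts were pre-grown on Sabouraud medium, 24 h for C. albicans and 48 h for C. neoformans. Compound solution was added to wells, then incubated 37 °C for 48 h. Ketoconazol was the positive control and DMSO 1 and 2% in RPMI the negative controls. Triplicate runs. MIC was the lowest concentration giving an optically clear well, judged visually against the drug-free growth control.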

| Molecule | MIC [µM] |
| --- | --- |
| CC(=O)N1CCN(c2ccc(OCC3COC(Cn4ccnc4)(c4ccc(Cl)cc4Cl)O3)cc2)CC1 (configuration not stated) [KETOCONAZOLE] | 0.24 (≈ 0.128 µg/mL) |

Test system: HEK293
Assay: Cytotoxicity against HEK293 cells after 24 hrs by MTT assay
Format: cell-based, Homo sapiens
Details: not given

| Molecule | IC50 [nM] |
| --- | --- |
| TRIBUTYLCHLOROSTANNANE | 40 |
| DICHLORODIMETHYLSTANNANE | 10 |
| CHLOROTRIPHENYLSTANNANE | 10 |
| DICHLORODIPHENYLSTANNANE | 50 |
| CHLOROTRIMETHYLSTANNANE | 8 |
| DIBUTYLDICHLOROSTANNANE | 30 |
